We go through 26 molecules from ChEMBL document CHEMBL4765247, “Novel mouse GABA uptake inhibitors with enhanced inhibitory activity toward mGAT3/4 and their effect on pain threshold in mice” (Eur J Med Chem, 2020).

Bounds are passed on as bounds.

For series [1], the target named is T1, Sodium- and chloride-dependent GABA transporter 1 (Mus musculus, UniProt P31648). Nature of the series: Displacement of [3H]NO711 from mouse GAT1 expressed in HEK293 cells measured after 40 mins of incubation by LC-ESI-MS-MS method. In kind it is cell-based. The note with it: in the assay text read “unlabelled NO711” for “[3H]NO711”. The method in brief: (§1)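 Competitive MS Binding Assay for mGAT1 using NO-711 as a nonlabeled marker, quantified by LC–ESI–MS–MS. Compounds were screened at 100 µM. […] Otherwise, the percentage of remaining binding at 100 µM is given.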
A general note: Loss of bound radioactivity is the signal in a displacement assay; it reports binding, not function.

The target of series [2] is T2, GABA transporter 4 (Mus musculus, UniProt P31650).
T2 sequence (P31650 whole entry): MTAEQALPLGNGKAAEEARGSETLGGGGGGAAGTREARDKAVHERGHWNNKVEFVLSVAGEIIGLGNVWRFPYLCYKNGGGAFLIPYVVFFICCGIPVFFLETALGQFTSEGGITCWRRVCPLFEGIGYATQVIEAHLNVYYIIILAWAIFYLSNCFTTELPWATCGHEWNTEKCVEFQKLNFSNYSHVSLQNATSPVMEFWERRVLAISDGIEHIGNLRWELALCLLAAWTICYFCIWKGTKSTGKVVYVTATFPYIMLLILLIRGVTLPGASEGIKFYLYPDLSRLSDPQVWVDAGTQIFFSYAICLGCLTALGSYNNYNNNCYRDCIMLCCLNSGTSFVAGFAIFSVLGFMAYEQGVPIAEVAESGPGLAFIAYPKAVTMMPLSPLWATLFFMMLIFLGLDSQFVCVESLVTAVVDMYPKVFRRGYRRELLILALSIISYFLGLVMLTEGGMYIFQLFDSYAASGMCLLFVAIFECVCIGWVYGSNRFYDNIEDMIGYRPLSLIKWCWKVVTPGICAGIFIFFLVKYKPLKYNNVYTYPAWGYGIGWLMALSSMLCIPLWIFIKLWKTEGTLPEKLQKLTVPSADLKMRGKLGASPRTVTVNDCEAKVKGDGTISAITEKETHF
Description: Inhibition of mouse GAT4 expressed in HEK293 cell line assessed as inhibition of [3H]GABA uptake measured after 35 mins by liquid scintillation method. In kind it is cell-based. A digest of the protocol: (§2)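 Otherwise, the remaining uptake at 100 µM is reported as a percentage. Values without SEM come from a single triplicate experiment.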

Series [3] concerns the target T1, Sodium- and chloride-dependent GABA transporter 1. Description: Inhibition of mouse GAT1 expressed in HEK293 cell line assessed as inhibition of [3H]GABA uptake measured after 35 mins by liquid scintillation method. The class given is cell-based. The method in brief: as §2
Series [4] is described as follows: Lipophilicity, logP of the compound by UPLC-MS method. The class given is physicochemical. To be noted: octanol/water; read-out: logP. A digest of the protocol:
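LogP measured by UPLC on a BEH C18 column (2.1 × 100 mm, 1.7 µm, with C18 pre-column) coupled to an ESI tandem quadrupole MS. The method was calibrated with reference compounds of established logP values.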

A further series has as its target T3, GABA transporter 3 (Mus musculus, UniProt P31649).
T3 sequence (P31649 whole entry): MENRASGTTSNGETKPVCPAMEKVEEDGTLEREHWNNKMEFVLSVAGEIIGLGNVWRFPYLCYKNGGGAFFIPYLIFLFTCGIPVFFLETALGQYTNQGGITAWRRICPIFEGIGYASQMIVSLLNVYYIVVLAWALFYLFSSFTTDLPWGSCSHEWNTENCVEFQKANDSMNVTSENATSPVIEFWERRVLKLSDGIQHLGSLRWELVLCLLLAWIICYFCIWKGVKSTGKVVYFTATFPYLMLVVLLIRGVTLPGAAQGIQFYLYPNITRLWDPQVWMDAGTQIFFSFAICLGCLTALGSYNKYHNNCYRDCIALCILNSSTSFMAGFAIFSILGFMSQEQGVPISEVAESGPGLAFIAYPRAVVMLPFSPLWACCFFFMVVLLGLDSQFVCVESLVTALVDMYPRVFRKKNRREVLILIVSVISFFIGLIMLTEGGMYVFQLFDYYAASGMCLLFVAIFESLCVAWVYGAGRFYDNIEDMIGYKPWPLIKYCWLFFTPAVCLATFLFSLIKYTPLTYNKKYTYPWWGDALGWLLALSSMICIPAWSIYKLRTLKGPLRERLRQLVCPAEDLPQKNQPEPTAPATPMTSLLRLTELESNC
Nature of the series: Inhibition of mouse GTA 3 receptor.

Series [5] deals with T2, GABA transporter 4. Description: Inhibition of mouse GTA4 receptor.
For series [6], the target named is T1, Sodium- and chloride-dependent GABA transporter 1. Description: Inhibition of mouse GTA 1 receptor.
For series [7], the target named is Sodium- and chloride-dependent GABA transporter 1 (Mus musculus) (UniProt P31648). Nature of the series: Displacement of [3H]NO711 from mouse GAT1 expressed in HEK293 cells at 100 uM measured after 40 mins of incubation by LC-ESI-MS-MS method. To be noted: in the assay text read “NO711” for “[3H]NO711”. In kind it is cell-based. A digest of the protocol:
as §1

Series [8] shares this target. Description: Inhibition of mouse GAT1 expressed in HEK293 cell line assessed as inhibition of [3H]GABA uptake at 100 uM measured after 35 mins by liquid scintillation method; values are per cent of control.
The target of series [9] is T1, Sodium- and chloride-dependent GABA transporter 1. Description: Displacement of unlabelled NO711 from mouse GAT1 expressed in HEK293 cells measured after 40 mins of incubation by LC-ESI-MS-MS method.

With `Cc1ccsc1C(=CCCN(C)[C@@H](CO)C(=O)NCc1ccc(Cl)cc1)c1sccc1C`, affinity in [1] was put at a Ki of 87.1 µM.
Consider `Cc1ccsc1C(=CCCN(C)C(CCN)C(=O)NCc1ccccc1Cl)c1sccc1C` (centres undefined), for which the figures for the IC50 (at GABA transporter 4 [2]; in series [3]) were 5.62 µM and 7.59 µM, respectively. Moreover, the affinity in series [1], expressed as Ki, was 11.7 µM. In [4], the logP (in general, the decadic logarithm of the partition coefficient of the neutral form, usually between octanol and water) was 6.11.
In the case of `O=C1Nc2ccc(-c3cccs3)cc2C1=O`, the half-maximal inhibitory concentration (IC50) (commonly the midpoint of a concentration-inhibition curve) against GABA transporter 3 was 182 µM; against GABA transporter 4 [5], 6.31 µM; in [6] it was greater than 1000 µM.
Consider `Cc1ccsc1C(=CCCN(C)C(CC(C)O)C(=O)NCc1ccccc1Cl)c1sccc1C` (racemic; form 1), for which the residual activity (commonly what remains of the control signal, in per cent) is 85% in [7] and 51% in series [8].
As for `Cc1ccsc1C(=CCCN(C)C(CCN)C(=O)NCc1ccccc1)c1sccc1C` (centres undefined), the IC50 on GABA transporter 4 [2] was 6.61 µM; in series [3] it was 11.5 µM. Further, in [1], the Ki (in general, the equilibrium dissociation constant of an inhibitor or competing ligand from its target) was 24.5 µM. For the same molecule, the lipophilicity (logP) in series [4] is 5.5.
`Cc1ccsc1C(=CCCN(C)C(CCO)C(=O)NCc1ccc(F)cc1)c1sccc1C` (centres undefined) yielded a residual activity in series [7] of 70%. The IC50 at GABA transporter 4 [2] is 11 µM; in series [3], 15.5 µM. In series [4], the lipophilicity (logP) came out at 5.87.
In [7], `Cc1ccsc1C(=CCCN(C)C(CCO)C(=O)NCc1ccc(Cl)cc1)c1sccc1C` (centres undefined) had a residual activity of 81%. Also, the figures for the IC50 (at GABA transporter 4 [2]; in [3]) were 7.41 µM and 9.33 µM, respectively. Further, the log partition coefficient (logP) in series [4] is 6.38.
For `Cc1ccsc1C(=CCCN(C)C(CCN)C(=O)NCc1ccc(Cl)cc1)c1sccc1C` (centres undefined), the concentration for half-maximal inhibition (IC50) on GABA transporter 4 [2] is 8.13 µM; in series [3], 9.33 µM. Moreover, the affinity in series [1], expressed as Ki, was 20 µM. The logP in [4] is 5.85.
`Cc1ccsc1C(=CCCN(C)C(CC(C)O)C(=O)NCc1ccc(Cl)cc1)c1sccc1C` (stereo in doubt): the residual activity amounted to 90% in series [7] and 63% in series [8].
Turning to `Cc1ccsc1C(=CCCN(C)C(CO)C(=O)NCc1ccccc1)c1sccc1C` (centres undefined), the residual activity in [7] worked out at 46%. Moreover, the concentration for half-maximal inhibition (IC50) is 20.9 µM on GABA transporter 4 [2] and 35.5 µM in [3]. Further, in series [4], the log partition coefficient (logP) amounted to 6.26.
The matching figures for `Cc1ccsc1C(=CCCN(C)C(CCO)C(=O)NCc1ccc(F)cc1F)c1sccc1C` (centres undefined): 71%, 8.71 µM, 12.3 µM and 6.37.
As for `Cc1ccsc1C(=CCCN(C)[C@@H](CCO)C(=O)NCc1ccccc1Cl)c1sccc1C`, the affinity in series [9] corresponds to a Ki of 38 µM.
`Cc1ccsc1C(=CCCN(C)C(CCO)C(=O)NC(C)c1ccccc1)c1sccc1C` (centres undefined) displayed a residual activity in series [7] of 68%. In addition, the IC50 is 13.8 µM at GABA transporter 4 [2] and 30.2 µM in series [3]. The lipophilicity (logP) in [4] is 6.1.
On to `COc1ccc(C(OCCN2CCC[C@@H](C(=O)O)C2)(c2ccc(OC)cc2)c2ccc(OC)cc2C)cc1`, for which the IC50 against GABA transporter 3 was 14.1 µM; against GABA transporter 4 [5], 1.66 µM; in series [6] it was 64.6 µM.
Consider `Cc1ccsc1C(=CCCN(C)C(CCN)C(=O)NCc1ccc(F)cc1)c1sccc1C` (centres undefined), for which the results for the IC50 (at GABA transporter 4 [2]; in [3]) were 7.59 µM and 11.7 µM, respectively. The molecule also had a Ki in series [1] of 21.9 µM. Moreover, the logP in series [4] is 6.45.
Regarding `Cc1ccsc1C(=CCCN(C)C(CO)C(=O)NCc1ccc(F)cc1)c1sccc1C` (centres undefined), the IC50 at GABA transporter 4 [2] is 17 µM; in series [3], 15.1 µM. The molecule further had a Ki in series [9] of 51.3 µM. Besides, the logP in series [4] was found to be 6.45.
`Cc1ccc(CNC(=O)C(CCN)N(C)CCC=C(c2sccc2C)c2sccc2C)cc1` (centres undefined): the values for the half-inhibitory concentration (IC50) (on GABA transporter 4 [2]; in [3]) were 6.92 µM and 11.5 µM, respectively. In addition, the affinity in series [1], expressed as Ki, was 18.2 µM. Moreover, the log partition coefficient (logP) in series [4] turned out to be 6.61.
In the case of `Cc1ccsc1C(=CCCN(C)[C@H](CCO)C(=O)NCc1ccccc1Cl)c1sccc1C`, the half-inhibitory concentration (IC50) in series [3] was 13.8 µM. Further, in series [1], the Ki is 25.7 µM.
`Cc1ccc(CNC(=O)C(CCO)N(C)CCC=C(c2sccc2C)c2sccc2C)cc1` (centres undefined): the residual activity in series [7] is 58%. Also, the IC50 is 7.08 µM at GABA transporter 4 [2] and 12.9 µM in series [3]. The logP in [4] was determined as 6.2.
On to `CN(CCC=C(c1ccccc1)c1ccccc1)C(CCN)C(=O)NCc1ccccc1Cl` (centres undefined), for which, at GABA transporter 3, half-maximal inhibition (IC50) required 10 µM.
For `Cc1ccsc1C(=CCCN(C)[C@H]1CCc2onc(O)c2C1)c1sccc1C`, the results for the half-inhibitory concentration (IC50) (at GABA transporter 3; against GABA transporter 4 [5]; in [6]) were greater than 302 µM, greater than 302 µM and 7.08 µM, respectively.
`Cc1ccsc1C(=CCCN(C)C(CC(C)O)C(=O)NCc1ccccc1Cl)c1sccc1C` (racemic; form 2): the figures for the residual activity in series [7] and in [8] were 88% and 47%, respectively.
As for `Cc1ccsc1C(=CCCN(C)[C@@H]1CCc2onc(O)c2C1)c1sccc1C`, the results for the IC50 (against GABA transporter 3; at GABA transporter 4 [5]; in series [6]) were greater than 302 µM, greater than 302 µM and 7.08 µM, respectively.
On to `NCCC(=O)O` [BETA-ALANINE], for which the IC50 on GABA transporter 3 is 66.1 µM; on GABA transporter 4 [5], 110 µM; in series [6], 2950 µM.
Take `Cc1ccsc1C(=CCCN(C)[C@H](CO)C(=O)NCc1ccc(Cl)cc1)c1sccc1C`: the IC50 in series [3] is 20.4 µM. The Ki in series [1] is 18.6 µM.
For the molecule `Cc1ccc(CNC(=O)C(CO)N(C)CCC=C(c2sccc2C)c2sccc2C)cc1` (centres undefined), the IC50 was 9.55 µM on GABA transporter 4 [2] and 20 µM in series [3]. In addition, the inhibition constant Ki in [9] was 38.9 µM.
